Experiment [1] deals with HMLE_sh_eGFP viability, CellTiter-Glo luminescence, 72 h. In words: viability loss of control HMLE line – cell-based, HMLE_sh_eGFP, luminescence, powder samples, set 5, counter-screen for breast cancer stem cell project, dose response (AID 504533). An outline of the steps: (§1)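 Assay system: HMLE breast epithelial cells expressing shRNA against eGFP; amount: 2000 cells per well; times: compound exposure about 70–74 h at 37 °C, 5% CO2; dosing: 100 nL compound per well; controls: DMSO neutral control, 160 µM puromycin positive control; technique: CellTiter-Glo luminescence, reagent diluted 1:3 in PBS; medium: serum-free CSC medium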
(Counterscreens check selectivity or assay interference.)

Assay in experiment [2]: as above
Particulars: HMLE_sh_eGFP viability, CellTiter-Glo luminescence, 72 h. An outline of the steps: as §1
(In ATP-based viability assays light output follows the ATP content of the culture.)

Several values for one entry are separate records, joined by “and”; a condition that tells them apart may be missing. Identical values can stand only once. Records with an inconclusive call do not appear. Activity calls are given as the source filed them.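 How the source made its calls: active means compound whose fitted half-maximal viability-loss concentration is within ten times its top tested dose in every test run; inconclusive means test runs disagree, or a weak flat or poorly fitted curve; inactive means every test run inactive.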

On to `CC(C)Cc1ccc(/C=C/C(=O)NC2=NCCS2)cc1`, for which the AC50 in experiment [1] was 3.27 µM.
As for `CC(C)NC(=O)c1ccc(COc2ccccc2)o1`, the activity change, negative = viability loss in experiment [2] (at 19.5 µM (top of the series)) is -2.28% (inactive).
As for `Cc1csc(NC(=O)c2ccc(COCc3ccccc3)o2)n1`, in experiment [1], the half-maximal activity concentration (AC50) is 19.6 µM.
In the case of `Cc1coc(NC(=O)c2ccc(COc3ccccc3)o2)n1`, the activity change, negative = viability loss in experiment [2] (at 19.5 µM (top of the series)) was 3.69% (inactive).
With `Cc1csc(NC(=O)c2ccc(COc3ccccc3S(C)(=O)=O)o2)n1`, in experiment [2] (at 19.5 µM (top of the series)), the activity change, negative = viability loss was 2.08% (inactive).
For `Cc1csc(NC(=O)c2ccc(COC(C)C)o2)n1`, in experiment [2] (at 19.5 µM (top of the series)), the activity change, negative = viability loss is -0.134% (inactive).
Consider `CCN(CC)C(=O)c1ccc(COc2ccccc2)o1`, for which, in experiment [2] (at 19.5 µM (top of the series)), the activity change, negative = viability loss is 6.38% (inactive).
For the molecule `CC(C)c1ccc(/C=C/C(=O)Nc2nc3ccccc3s2)cc1`, the activity change, negative = viability loss in experiment [2] (at 19.5 µM (top of the series)) is -0.373% (inactive).
Consider `Cc1csc(NC(=O)c2ccc(COC(C)(C)C)o2)n1`, for which the activity change, negative = viability loss in experiment [2] (at 19.5 µM (top of the series)) is -4.37% (inactive).
In the case of `Cc1csc(NC(=O)c2ccc(CNc3ccccc3)o2)n1`, the AC50 in experiment [1] is 5.09 µM.
For `C/C(=C\C(=O)NC1=NCCS1)c1ccc(C)cc1`, in experiment [2] (at 19.5 µM (top of the series)), the activity change, negative = viability loss was -3.46% (inactive).
Take `Cn1c(C(=O)NC2=NCCS2)cc2ccccc21`: the activity change, negative = viability loss in experiment [2] (at 19.5 µM (top of the series)) is -5.73% (inactive).
Same read-out and setting: in the case of `COCc1ccc(C(=O)Nc2nc(C)cs2)o1` it was 15.3% (inactive).
On to `Cc1cccc(OCc2ccc(C(=O)Nc3nc(C)cs3)o2)c1`, for which, in experiment [1], the AC50 was 0.656 µM and 4.39 µM.
As for `O=C(Nc1nncs1)c1ccc(COc2ccccc2)o1`, in experiment [2] (at 19.5 µM (top of the series)), the activity change, negative = viability loss was 3.92% (inactive).
As to `Cc1csc(NC(=O)c2ccc(CS(=O)(=O)c3ccccc3)o2)n1`, the activity change, negative = viability loss in experiment [2] (at 19.5 µM (top of the series)) was -13.3% (inactive).
Same read-out and setting: to `CC(C)c1ccc(/C=C/C(=O)N(C)C2=NCCS2)cc1` belongs 10.1% (inactive); to `C/C(=C\C(=O)NC1=NCCS1)c1ccc(CC(C)C)cc1`, 17.8% (inactive).
In the case of `N#Cc1ccc(/C=C/C(=O)NC2=NCCS2)cc1`, in experiment [2] (at 19.5 µM (top of the series)), the activity change, negative = viability loss was -10.2% (inactive).
For `Cc1ccc2cc(C(=O)NC3=NCCS3)n(C)c2c1`, in experiment [2] (at 30 µM (top of the series)), the activity change, negative = viability loss was -4.12% (inactive).
`Cc1coc(NC(=O)/C=C/c2ccc(C(C)C)cc2)n1`: the activity change, negative = viability loss in experiment [2] (at 19.5 µM (top of the series)) was -6.75% (inactive).
Regarding `Cc1cc(Br)ccc1OCC(=O)N/N=C/c1ccc[nH]1`, the activity change, negative = viability loss in experiment [2] (at 19.5 µM (top of the series)) was -25.7% (inactive).
On to `Cc1csc(NC(=O)c2ccc(CCc3ccccc3)o2)n1`, for which the half-maximal activity concentration (AC50) in experiment [1] was 9.08 µM.
For the molecule `COc1cccc(OCc2ccc(C(=O)Nc3nc(C)cs3)o2)c1`, the AC50 in experiment [1] is 2.64 µM.
`Cc1cc(C)c(OCC(=O)N/N=C/c2ccc[nH]2)c(C)c1`: the activity change, negative = viability loss in experiment [2] (at 19.5 µM (top of the series)) was 1.17% (inactive).
For the molecule `N#Cc1cnc(NC(=O)c2ccc(COc3ccccc3)o2)s1`, in experiment [2] (at 19.5 µM (top of the series)), the activity change, negative = viability loss is -1.72% (inactive).

Broadly, the AC50 is the concentration at which the activity in the assay is half-maximal.
